# Measurements gathered from unrelated publications.
# Protocols differ between the studies behind these lines.
# Cell line: Vero
# Observed: cell growth or viability
Compound,technique,time,CC50
COc1ccc(C[C@H](NC(=O)[C@H](C)NC(=O)CN2CCOCC2)C(=O)N[C@@H](Cc2ccccc2)C(=O)C(=O)Nc2ccccc2)cc1,ATP luminescence,48 h,71.1 µM
C#Cc1cccc(Nc2ncnc3cc(OCCOC)c(OCCOC)cc23)c1,resazurin,,> 60 µM
Clc1ccc(C(Cn2ccnc2)OCc2csc3c(Cl)cccc23)c(Cl)c1 (stereo not drawn),WST-1,18 h,~21.2 µM
CC(C)C[C@H](NC(=O)OCc1ccccc1)C(=O)N[C@@H](CC(C)C)C(=O)N[C@@H](CC(C)C)C(=O)C(=O)Nc1ccccc1,ATP luminescence,48 h,16 µM
COc1cc2ncnc(Nc3ccc(F)c(Cl)c3)c2cc1OCCCN1CCOCC1,resazurin,,> 60 µM
CC(C)(C)NC(=O)N[C@H](C(=O)N1C[C@H]2[C@@H]([C@H]1C(=O)NC(CC1CCC1)C(=O)C(N)=O)C2(C)C)C(C)(C)C (stereo partly drawn),neutral red,48 h,> 100 µM
O=C(NCc1ccc(F)cc1)c1cccc(Nc2ccc(-c3ccccc3)nn2)c1,MTS,48 h,> 100 µM
COC(=O)N[C@H](C(=O)N1C[C@@H](n2cc(C(=O)OC)nn2)C[C@H]1c1ncc(-c2ccc(-c3ccc(-c4cnc([C@@H]5C[C@H](n6cc(C(=O)OC)nn6)CN5C(=O)[C@@H](NC(=O)OC)C(C)C)[nH]4)cc3)cc2)[nH]1)C(C)C,,,> 100 µM
CCOC(=O)c1c(NCc2ccc(SC)cc2)c2cccc(C)c2[nH]c1=O,MTS,48 h,> 100 µM
CCN(CC)CCNC(=O)c1c(C)[nH]c(/C=C2\C(=O)Nc3ccc(F)cc32)c1C,resazurin,,25 µM
C=C(c1ccc(C(=O)O)cc1)c1cc2c(cc1C)C(C)(C)CCC2(C)C,WST-1,18 h,> 40 µM
FC(F)(F)c1cccc(Nc2nc(NCCOc3ccccc3)nc3[nH]cnc23)c1,ATP luminescence,,> 200 µM
CC(C)(C)[C@H](NS(=O)(=O)C(F)(F)F)C(=O)N1[C@@H]2CC[C@@H](C2)[C@H]1C(=O)N[C@@H](C[C@@H]1CCNC1=O)C(=O)c1nc2ccccc2s1,,48 h,> 50 µM
COC(=O)N[C@H](C(=O)N1C[C@H](n2cc(-c3ccccc3)nn2)C[C@H]1c1ncc(-c2ccc(-c3ccc(-c4cnc([C@@H]5C[C@@H](n6cc(-c7ccccc7)nn6)CN5C(=O)[C@@H](NC(=O)OC)C(C)C)[nH]4)cc3)cc2)[nH]1)C(C)C,,,> 100 µM
CCC(CC)COC(=O)[C@H](C)N[P@](=O)(OC[C@H]1O[C@@](C#N)(c2ccc3c(N)ncnn23)[C@H](O)[C@@H]1O)Oc1ccccc1,,,> 13 µM
